Data on 23 molecules can be found in ChEMBL document CHEMBL1156562, “4-Amino-2-cyanopyrimidines: novel scaffold for nonpeptidic cathepsin S inhibitors” (Bioorg Med Chem Lett, 2008).

≈ marks a conversion by molar mass, not a printed value. Calls of active or inactive are those of the source. Some results are limits rather than exact numbers.

The target in series [1] is Cathepsin S (Homo sapiens, UniProt P25774). Briefly: Inhibition of human recombinant cathepsin S by fluorometric assay. Put shortly: (§1)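 Fluorometric inhibition assay with recombinant human enzymes. Cat K and Cat L used Z-Phe-Arg-AMC as substrate. Cat S used L-Leu-Leu-Arg-AMC as substrate. Values reported as IC50.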
Sequence of Cathepsin S (P25774 whole entry): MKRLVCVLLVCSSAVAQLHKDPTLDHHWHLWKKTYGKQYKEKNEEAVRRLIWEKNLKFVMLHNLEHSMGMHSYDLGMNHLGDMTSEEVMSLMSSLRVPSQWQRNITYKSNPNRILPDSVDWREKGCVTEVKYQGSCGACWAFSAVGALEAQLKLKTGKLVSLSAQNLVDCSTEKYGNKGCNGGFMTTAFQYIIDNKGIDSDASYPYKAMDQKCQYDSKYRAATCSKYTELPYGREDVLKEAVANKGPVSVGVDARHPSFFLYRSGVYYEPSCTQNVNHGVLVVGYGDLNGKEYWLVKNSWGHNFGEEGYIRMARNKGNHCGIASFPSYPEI
The target in series [2] is T1, Cathepsin K (Homo sapiens, UniProt P43235).
T1 sequence (P43235 whole entry): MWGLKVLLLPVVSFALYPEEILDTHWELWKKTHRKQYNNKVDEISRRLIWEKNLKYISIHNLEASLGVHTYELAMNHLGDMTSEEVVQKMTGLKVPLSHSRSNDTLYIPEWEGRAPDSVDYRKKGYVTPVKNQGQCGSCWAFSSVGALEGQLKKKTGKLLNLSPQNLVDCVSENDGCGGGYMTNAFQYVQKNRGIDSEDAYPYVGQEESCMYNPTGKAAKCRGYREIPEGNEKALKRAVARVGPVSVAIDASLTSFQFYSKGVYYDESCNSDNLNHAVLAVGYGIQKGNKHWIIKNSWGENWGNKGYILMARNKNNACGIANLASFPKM
Kind of series: Inhibition of human recombinant cathepsin K by fluorometric assay. Put shortly: as §1

Series [3] deals with Procathepsin L (Homo sapiens, UniProt P07711). Briefly: Inhibition of human recombinant cathepsin L by fluorometric assay. Put shortly:
as §1

Series [4] is filed under the species Homo sapiens. Kind of series: Selectivity for human recombinant cathepsin S over human recombinant cathepsin L.
Series [5] is described as follows: Bioavailability in Sprague-Dawley rat at 1 mg/kg, iv and 3 mg/kg, po. As to conditions: in vivo. The format is ADME, organism-based. Put shortly: (§2)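 Male Sprague-Dawley rats, cassette dosing. Single iv dose of 1 mg/kg and po dose of 3 mg/kg. Clearance and half-life taken from iv data. Bioavailability and po AUC derived from both routes, with AUC dose-normalized to 1 mg/kg. Values are means of n = 3, with n = 2 for some iv groups.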

Series [6] in a line: Half life in Sprague-Dawley rat at 1 mg/kg, iv. Also noted: dose 1 mg/kg, route intravenous. Conditions: in vivo. The format is ADME, organism-based. Put shortly:
as §2

The nature of series [7]: Aqueous solubility at pH 6.8. It counts as physicochemical. Put shortly:
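Thermodynamic solubility, measured at pH 6.8 and 25 °C.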

Series [8] concerns the target Cathepsin S (Mus musculus) (UniProt O70370). Kind of series: Inhibition of cathepsin S in mouse A20 cells assessed as invariant chain degradation at 1 uM. The format is cell-based. A digest of the protocol: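 Mouse A20 cells treated at 1 µM. Cellular cathepsin S activity read out as degradation of invariant chain (Ii).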
Series [9] can be described thus: Clearance in Sprague-Dawley rat at 1 mg/kg, iv and 3 mg/kg, po. The format is ADME, organism-based. As to conditions: in vivo. Put shortly:
as §2

Series [10] can be described thus: Clearance in Sprague-Dawley rat at 1 mg/kg, iv. More on the design: dose 1 mg/kg, route intravenous. It counts as ADME, organism-based. As to conditions: in vivo. Put shortly: as §2
The subject of series [11] is Rattus norvegicus. Kind of series: Bioavailability in Sprague-Dawley rat at 1 mg/kg, iv. The format is ADME, organism-based. Conditions: in vivo. A digest of the protocol: as §2

Sequence of Procathepsin L (P07711 whole entry): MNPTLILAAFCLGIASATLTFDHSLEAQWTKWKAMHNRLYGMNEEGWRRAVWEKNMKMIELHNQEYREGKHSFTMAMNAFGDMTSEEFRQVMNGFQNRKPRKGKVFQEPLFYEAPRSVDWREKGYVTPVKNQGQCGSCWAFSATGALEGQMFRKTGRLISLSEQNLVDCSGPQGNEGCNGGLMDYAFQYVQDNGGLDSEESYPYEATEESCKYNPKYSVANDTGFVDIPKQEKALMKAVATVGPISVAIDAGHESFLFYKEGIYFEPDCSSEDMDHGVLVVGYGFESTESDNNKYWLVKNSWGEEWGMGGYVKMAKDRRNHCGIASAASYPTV

Turning to `N#Cc1ncc(C(=O)NCCc2ccccc2)c(OCC2CCCCC2)n1`, the figures for the IC50 in [1], in [2] and in [3] were 14 nM, 9 nM and 780 nM, respectively.

Regarding `N#Cc1ncc(C(=O)NCCc2ccccc2)c(NCC2CCC(F)(F)CC2)n1`, the IC50 (as a rule, the point on the concentration scale where inhibition reaches its midpoint) was 22 nM in series [1], 130 nM in series [2] and greater than 3000 nM in [3].

On to `CN1CCC(CCOc2nc(C#N)nc(NCC3CCC4(CC3)CC4)c2C(=O)NCCc2ccccc2)CC1`, for which the half-maximal inhibitory concentration (IC50) in series [1] is less than 1 nM; in [3], 10 nM.

With `N#Cc1ncc(C(=O)NCCc2ccccc2)c(NCC2CCC3(CC2)CC3)n1`, the IC50 is 15 nM in series [1], greater than 3000 nM in series [2] and greater than 3000 nM in series [3].

For `CN1CCC(NC(=O)c2cnc(C#N)nc2NCC2CCC3(CC2)CC3)(c2ccccc2)CC1`, the Selectivity ratio in [4] was greater than 100. The results for the 50% inhibitory concentration (IC50) in [1] and in [3] were 7 nM and 510 nM, respectively.

On to `CN1CCC(Oc2ccc(NC(=O)c3cnc(C#N)nc3NCC3CCC4(CC3)CC4)c(-c3ccccc3)c2)CC1`, for which the bioavailability (as a rule, the share of a dose that reaches the circulation, judged against a reference dose that is usually intravenous) in series [5] came out at 66%. The IC50 in series [1] turned out to be 3 nM; in [3], 840 nM. Moreover, in series [6], the half-life (as a rule, the time needed for the level to fall by half in the phase considered) is greater than 8 h. Besides, the concentration in solution in [7] (solubility) came to 2 µg/mL (≈ 3.63 µM). Also, the outcome in series [8] was Active. In addition, in series [9], the clearance is 13.3 mL/min/kg.

As to `CN1CCC(CNC(=O)c2cnc(C#N)nc2NCC2CCC3(CC2)CC3)(c2ccccc2)CC1`, in series [4], the Selectivity ratio is greater than 100. The IC50 was determined as 6 nM in series [1], 170 nM in series [2] and 700 nM in series [3]. The molecule further gave a clearance in series [10] of 173 mL/min/kg. In series [6], this molecule had a half-life of 3.3 h. The solubility (as a rule, how much of the substance goes into solution per volume) in series [7] is 89 µg/mL (≈ 188 µM). The outcome in [8] was Active. In addition, in series [11], the F came to 100%.

As to `CN1CCC(CCOc2nc(C#N)nc(NCC3CCC4(CC3)CC4)c2C(=O)NCc2ccccc2)CC1`, the results for the IC50 in series [1] and in series [3] were less than 1 nM and 270 nM, respectively.

For the molecule `CN1CCC(CCOc2cc(NCC3CCC4(CC3)CC4)nc(C#N)n2)CC1`, the concentration for half-maximal inhibition (IC50) in series [1] amounted to 22 nM; in series [2], 240 nM; in series [3], 870 nM.

As to `CNC(=O)c1c(NCC2CCC3(CC2)CC3)nc(C#N)nc1OCCC1CCN(C)CC1`, the IC50 is 2 nM in [1] and 120 nM in series [3].

Regarding `N#Cc1ncc(C(=O)N[C@@H](Cc2ccccc2)CN2CCCC2)c(NCC2CCC3(CC2)CC3)n1`, the IC50 in series [1] was 23 nM; in [2], 200 nM; in [3], 1500 nM.

`N#Cc1ncc(C(=O)N[C@H](Cc2ccccn2)CN2CCCC2)c(NCC2CCC3(CC2)CC3)n1`: the 50% inhibitory concentration (IC50) in [1] was found to be 4 nM; in [3] it was 480 nM.

Turning to `CN1CCC(Oc2nc(C#N)nc(NCC3CCC4(CC3)CC4)c2C(=O)NCc2ccccc2)CC1`, the IC50 came to 1 nM in series [1] and 100 nM in [3].

For the molecule `N#Cc1ncc(C(=O)NCCc2ccccc2)c(NCC2CCCCC2)n1`, the half-maximal inhibitory concentration (IC50) is 22 nM in series [1], 15 nM in [2] and greater than 2000 nM in series [3].

As for `C[C@@](Cc1ccccc1)(CN1CCCC1)NC(=O)c1cnc(C#N)nc1NCC1CCC2(CC1)CC2`, the values for the IC50 in series [1] and in series [3] were 21 nM and 840 nM, respectively.

On to `N#Cc1ncc(C(=O)NCCc2ccccc2)c(NC2CCCCC2)n1`, for which the figures for the concentration for half-maximal inhibition (IC50) in series [1], in series [2] and in [3] were 130 nM, 10 nM and 1100 nM, respectively.

Take `N#Cc1ncc(C(=O)N[C@H](Cc2ccccc2)CN2CCCC2)c(NCC2CCC3(CC2)CC3)n1`: in series [4], the Selectivity ratio was greater than 100. Also, the bioavailability in [5] was 42%. The results for the IC50 in series [1], in series [2] and in series [3] were less than 1 nM, 44 nM and 150 nM, respectively. Besides, in [6], the half-life was 5.7 h. The molecule further registered a solubility in series [7] of 27 µg/mL (≈ 57.1 µM). The outcome in [8] was Active. The same molecule showed a clearance in series [9] of 16.7 mL/min/kg.

With `CC1(C)CCC(CNc2nc(C#N)ncc2C(=O)NCCc2ccccc2)CC1`, the IC50 in series [1] is 93 nM; in series [2], greater than 3000 nM; in series [3], greater than 3000 nM.

With `CN1CCC(Cc2ccccc2)(NC(=O)c2cnc(C#N)nc2NCC2CCC3(CC2)CC3)CC1`, the Selectivity ratio in series [4] was greater than 100. The half-inhibitory concentration (IC50) in series [1] was 2 nM; in series [2] it was 140 nM; in series [3], 180 nM.

As to `CN1CCC(CCOc2nc(C#N)nc(NCC3CCC4(CC3)CC4)c2Br)CC1`, the bioavailability in series [5] worked out at 100%. In addition, the half-maximal inhibitory concentration (IC50) in [1] worked out at 2 nM; in series [2], 100 nM; in series [3] it was 280 nM. The molecule also gave a half-life in [6] of 4.6 h. In addition, in series [7], the concentration in solution (solubility) was 11 µg/mL (≈ 23.8 µM). For the same molecule, the clearance in series [9] was 85 mL/min/kg.

In the case of `CN(CC1CCCCC1)c1nc(C#N)ncc1C(=O)NCCc1ccccc1`, the half-inhibitory concentration (IC50) in series [1] worked out at 32 nM; in [2], 36 nM; in [3], 2000 nM.

With `COc1cc(NC(=O)c2cnc(C#N)nc2NCC2CCC3(CC2)CC3)c(-c2ccccc2)cc1OC`, the values for the IC50 in series [1], in series [2] and in [3] were 24 nM, greater than 1000 nM and greater than 3000 nM, respectively.

Turning to `CN1CCC(COc2nc(C#N)nc(NCC3CCC4(CC3)CC4)c2C(=O)NCc2ccccc2)CC1`, the concentration for half-maximal inhibition (IC50) in series [1] was less than 1 nM; in series [3], 64 nM.
